Laboratory results published in ChEMBL document CHEMBL5653631, “A Potent and Selective ULK1 Inhibitor Suppresses Autophagy and Sensitizes Cancer Cells to Nutrient Stress” (iScience, 2018).

Columns and labels:
[1] = molecular target: Tyrosine-protein kinase Blk (Homo sapiens) (UniProt P51451); assay: Inhibition of human recombinant BLK at 40 nM in presence of ATP by radiometric assay relative to control
Method in brief: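 Part of a radiometric in vitro activity panel of 327 recombinant human kinases. Each kinase was tested in duplicate at one inhibitor concentration. Activity remaining was expressed as a percentage of the vehicle control, and percent inhibition was taken as 100 minus that value.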

[2] = molecular target: T1, Discoidin domain-containing receptor 2 (Homo sapiens) (UniProt Q16832); assay: Inhibition of human recombinant DDR2 at 40 nM in presence of ATP by radiometric assay relative to control
T1 sequence (whole entry): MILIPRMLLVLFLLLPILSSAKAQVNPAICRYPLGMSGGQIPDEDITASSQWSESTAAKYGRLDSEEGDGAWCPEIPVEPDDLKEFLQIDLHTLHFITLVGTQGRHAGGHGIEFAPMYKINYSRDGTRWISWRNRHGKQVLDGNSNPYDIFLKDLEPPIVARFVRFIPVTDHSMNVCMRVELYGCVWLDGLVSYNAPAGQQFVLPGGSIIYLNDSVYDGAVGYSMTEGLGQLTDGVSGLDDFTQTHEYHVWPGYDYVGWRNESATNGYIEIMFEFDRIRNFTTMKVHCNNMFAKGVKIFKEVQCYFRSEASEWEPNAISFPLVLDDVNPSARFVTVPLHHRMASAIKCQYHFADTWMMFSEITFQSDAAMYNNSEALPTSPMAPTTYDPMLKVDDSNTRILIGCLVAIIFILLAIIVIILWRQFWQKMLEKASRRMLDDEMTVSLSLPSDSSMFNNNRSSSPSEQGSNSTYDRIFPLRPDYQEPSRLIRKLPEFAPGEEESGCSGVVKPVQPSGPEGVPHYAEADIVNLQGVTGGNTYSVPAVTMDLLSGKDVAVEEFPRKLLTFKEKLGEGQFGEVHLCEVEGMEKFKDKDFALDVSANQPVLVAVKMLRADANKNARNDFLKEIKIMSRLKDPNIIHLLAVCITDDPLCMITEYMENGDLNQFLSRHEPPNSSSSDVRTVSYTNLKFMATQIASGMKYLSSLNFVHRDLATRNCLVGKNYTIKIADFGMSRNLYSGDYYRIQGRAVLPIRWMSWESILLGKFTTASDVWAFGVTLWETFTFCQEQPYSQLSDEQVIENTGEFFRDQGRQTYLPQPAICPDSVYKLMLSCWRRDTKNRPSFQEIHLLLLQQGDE

[3] = molecular target: Tyrosine-protein kinase BTK (Homo sapiens) (UniProt Q06187); assay: Inhibition of human recombinant BTK at 40 nM related to control ULK1
[4] = species: Homo sapiens; assay: Inhibition of human recombinant CK1d at 40 nM related to control ULK1
[5] = molecular target: Protein kinase C alpha type (Homo sapiens) (UniProt P17252); assay: Inhibition of human recombinant PKCa at 40 nM related to control ULK1
[6] = molecular target: T2, Testis-specific serine/threonine-protein kinase 1 (Homo sapiens) (UniProt Q9BXA7); assay: Inhibition of human recombinant TSSK1 at 40 nM related to control ULK1
T2 sequence (whole entry): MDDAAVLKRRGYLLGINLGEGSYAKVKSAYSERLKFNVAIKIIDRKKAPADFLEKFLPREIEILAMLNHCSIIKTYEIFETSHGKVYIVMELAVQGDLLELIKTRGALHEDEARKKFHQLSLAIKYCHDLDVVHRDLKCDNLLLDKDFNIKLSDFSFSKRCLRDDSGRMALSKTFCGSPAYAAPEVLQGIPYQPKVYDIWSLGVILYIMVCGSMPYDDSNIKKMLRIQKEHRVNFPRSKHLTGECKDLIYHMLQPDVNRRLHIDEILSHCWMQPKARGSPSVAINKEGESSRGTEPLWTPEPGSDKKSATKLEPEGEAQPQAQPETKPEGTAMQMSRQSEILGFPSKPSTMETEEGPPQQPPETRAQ

[7] = molecular target: T3, Homeodomain-interacting protein kinase 4 (Homo sapiens) (UniProt Q8NE63); assay: Inhibition of human recombinant HIPK4 at 15 nM in presence of ATP by radiometric assay relative to control
T3 sequence (whole entry): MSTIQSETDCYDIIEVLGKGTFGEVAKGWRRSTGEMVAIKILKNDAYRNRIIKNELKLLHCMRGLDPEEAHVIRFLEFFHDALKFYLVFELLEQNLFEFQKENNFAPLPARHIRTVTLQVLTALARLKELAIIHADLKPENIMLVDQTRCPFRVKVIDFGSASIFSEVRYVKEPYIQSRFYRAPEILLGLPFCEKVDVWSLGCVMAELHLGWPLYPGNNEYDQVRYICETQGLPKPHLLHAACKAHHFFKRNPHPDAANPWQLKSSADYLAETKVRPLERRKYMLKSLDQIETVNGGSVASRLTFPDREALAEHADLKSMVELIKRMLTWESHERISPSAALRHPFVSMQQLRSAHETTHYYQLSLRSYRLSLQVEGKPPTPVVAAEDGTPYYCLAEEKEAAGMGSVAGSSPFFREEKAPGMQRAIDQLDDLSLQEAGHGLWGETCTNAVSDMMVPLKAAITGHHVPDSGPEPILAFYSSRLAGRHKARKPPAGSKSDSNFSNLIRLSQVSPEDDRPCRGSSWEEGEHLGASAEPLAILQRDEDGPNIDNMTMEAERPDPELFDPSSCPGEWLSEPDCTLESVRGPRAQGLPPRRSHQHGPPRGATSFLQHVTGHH

[8] = molecular target: Activated CDC42 kinase 1 (Homo sapiens) (UniProt Q07912); assay: Inhibition of human recombinant ACK at 15 nM related to control ULK1
[9] = molecular target: Maternal embryonic leucine zipper kinase (Homo sapiens) (UniProt Q14680); assay: Inhibition of human recombinant MELK at 15 nM related to control ULK1
[10] = molecular target: Rho-associated protein kinase 1 (Homo sapiens) (UniProt Q13464); assay: Inhibition of human recombinant ROCK1 at 500 nM in presence of ATP by radiometric assay relative to control
[11] = molecular target: Cyclin-dependent kinase 13 (Homo sapiens) (UniProt Q14004); assay: Inhibition of human recombinant CHED at 500 nM related to control ULK1
[12] = molecular target: TGF-beta receptor type-2 (Homo sapiens) (UniProt P37173); assay: Inhibition of human recombinant TGFbR2 at 500 nM related to control ULK1
Chain of TGF-beta receptor type-2 (Homo sapiens) (P37173 whole entry): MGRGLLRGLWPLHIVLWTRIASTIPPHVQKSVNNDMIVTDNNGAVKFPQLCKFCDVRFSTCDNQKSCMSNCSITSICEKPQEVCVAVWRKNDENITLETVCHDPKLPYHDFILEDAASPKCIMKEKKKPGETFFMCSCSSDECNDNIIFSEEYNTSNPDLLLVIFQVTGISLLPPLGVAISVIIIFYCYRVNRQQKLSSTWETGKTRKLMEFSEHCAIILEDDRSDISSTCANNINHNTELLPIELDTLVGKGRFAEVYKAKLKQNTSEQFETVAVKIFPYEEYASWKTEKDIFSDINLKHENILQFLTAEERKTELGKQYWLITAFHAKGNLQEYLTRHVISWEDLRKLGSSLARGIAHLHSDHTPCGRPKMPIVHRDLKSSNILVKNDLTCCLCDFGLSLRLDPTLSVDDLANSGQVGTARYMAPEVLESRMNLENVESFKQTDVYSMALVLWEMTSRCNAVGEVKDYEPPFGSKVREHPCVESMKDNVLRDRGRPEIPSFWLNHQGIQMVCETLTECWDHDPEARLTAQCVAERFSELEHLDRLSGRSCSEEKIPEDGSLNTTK

Chain of Cyclin-dependent kinase 13 (Homo sapiens) (Q14004 whole entry, looked up): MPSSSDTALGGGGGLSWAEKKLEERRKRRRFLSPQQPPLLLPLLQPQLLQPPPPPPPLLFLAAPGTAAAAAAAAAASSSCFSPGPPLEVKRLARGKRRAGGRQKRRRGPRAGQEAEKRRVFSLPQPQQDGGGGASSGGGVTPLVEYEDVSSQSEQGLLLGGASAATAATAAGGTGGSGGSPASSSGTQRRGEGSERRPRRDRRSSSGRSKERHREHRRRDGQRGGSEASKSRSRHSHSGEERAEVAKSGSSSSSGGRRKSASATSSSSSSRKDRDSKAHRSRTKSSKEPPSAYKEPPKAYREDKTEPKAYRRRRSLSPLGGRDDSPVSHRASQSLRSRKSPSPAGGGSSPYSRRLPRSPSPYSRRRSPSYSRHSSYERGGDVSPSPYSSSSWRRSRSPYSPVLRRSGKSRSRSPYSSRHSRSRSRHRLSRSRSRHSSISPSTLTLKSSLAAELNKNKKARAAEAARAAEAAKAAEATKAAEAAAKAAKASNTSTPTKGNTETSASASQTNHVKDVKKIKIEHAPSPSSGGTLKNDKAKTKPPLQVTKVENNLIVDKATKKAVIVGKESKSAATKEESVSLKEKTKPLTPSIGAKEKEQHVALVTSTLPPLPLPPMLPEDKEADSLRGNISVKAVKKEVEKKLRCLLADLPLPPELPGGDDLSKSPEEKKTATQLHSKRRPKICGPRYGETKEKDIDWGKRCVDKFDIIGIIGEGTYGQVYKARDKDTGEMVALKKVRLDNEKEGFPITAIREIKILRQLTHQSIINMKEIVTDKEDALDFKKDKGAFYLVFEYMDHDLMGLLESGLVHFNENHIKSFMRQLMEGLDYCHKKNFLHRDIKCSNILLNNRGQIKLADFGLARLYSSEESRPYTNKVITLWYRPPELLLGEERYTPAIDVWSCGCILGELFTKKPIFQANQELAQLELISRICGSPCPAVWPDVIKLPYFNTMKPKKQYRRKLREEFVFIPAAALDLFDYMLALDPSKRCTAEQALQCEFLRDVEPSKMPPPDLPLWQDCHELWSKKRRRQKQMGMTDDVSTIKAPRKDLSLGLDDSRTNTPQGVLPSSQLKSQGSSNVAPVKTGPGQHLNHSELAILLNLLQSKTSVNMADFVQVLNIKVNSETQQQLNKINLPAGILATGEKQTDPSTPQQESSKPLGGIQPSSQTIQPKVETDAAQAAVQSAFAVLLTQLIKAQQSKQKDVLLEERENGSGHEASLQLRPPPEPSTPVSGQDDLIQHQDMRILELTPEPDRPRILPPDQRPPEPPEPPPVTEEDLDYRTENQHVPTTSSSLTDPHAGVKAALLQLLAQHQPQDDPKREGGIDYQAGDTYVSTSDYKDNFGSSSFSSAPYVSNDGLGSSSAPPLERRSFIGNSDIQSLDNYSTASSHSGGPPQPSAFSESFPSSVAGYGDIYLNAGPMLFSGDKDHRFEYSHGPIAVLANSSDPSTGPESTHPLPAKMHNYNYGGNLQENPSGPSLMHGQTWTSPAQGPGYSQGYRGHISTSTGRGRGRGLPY
Chain of Tyrosine-protein kinase Blk (Homo sapiens) (P51451 2-505 limits assumed): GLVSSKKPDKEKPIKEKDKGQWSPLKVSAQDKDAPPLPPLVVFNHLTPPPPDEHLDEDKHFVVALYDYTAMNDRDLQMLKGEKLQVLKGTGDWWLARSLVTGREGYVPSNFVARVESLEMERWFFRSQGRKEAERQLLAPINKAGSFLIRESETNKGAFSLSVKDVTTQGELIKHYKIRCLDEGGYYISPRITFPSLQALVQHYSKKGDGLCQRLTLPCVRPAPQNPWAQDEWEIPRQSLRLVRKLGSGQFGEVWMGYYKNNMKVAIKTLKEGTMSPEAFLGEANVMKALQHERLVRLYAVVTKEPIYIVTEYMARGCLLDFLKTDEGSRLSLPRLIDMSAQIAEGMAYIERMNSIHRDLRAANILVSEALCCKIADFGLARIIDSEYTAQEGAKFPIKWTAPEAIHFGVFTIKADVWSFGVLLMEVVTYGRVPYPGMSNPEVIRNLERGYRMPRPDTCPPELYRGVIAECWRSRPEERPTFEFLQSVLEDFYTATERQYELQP
Chain of Tyrosine-protein kinase BTK (Homo sapiens) (Q06187 whole entry): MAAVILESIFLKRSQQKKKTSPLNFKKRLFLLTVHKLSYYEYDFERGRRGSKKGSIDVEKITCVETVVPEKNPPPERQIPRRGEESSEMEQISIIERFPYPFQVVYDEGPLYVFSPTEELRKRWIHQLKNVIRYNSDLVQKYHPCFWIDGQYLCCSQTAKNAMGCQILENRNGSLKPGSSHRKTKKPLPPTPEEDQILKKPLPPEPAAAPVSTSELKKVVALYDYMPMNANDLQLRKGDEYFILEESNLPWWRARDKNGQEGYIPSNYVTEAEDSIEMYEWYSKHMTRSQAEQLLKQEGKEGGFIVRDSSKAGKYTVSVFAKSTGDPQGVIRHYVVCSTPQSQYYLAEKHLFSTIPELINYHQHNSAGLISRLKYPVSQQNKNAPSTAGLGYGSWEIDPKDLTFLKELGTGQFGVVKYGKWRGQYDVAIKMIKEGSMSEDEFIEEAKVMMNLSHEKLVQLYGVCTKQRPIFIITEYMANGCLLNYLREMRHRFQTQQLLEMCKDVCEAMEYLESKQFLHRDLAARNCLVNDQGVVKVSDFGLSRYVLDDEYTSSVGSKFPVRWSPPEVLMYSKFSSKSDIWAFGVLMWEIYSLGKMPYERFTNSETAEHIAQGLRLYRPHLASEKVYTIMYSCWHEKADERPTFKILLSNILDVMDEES
Chain of Activated CDC42 kinase 1 (Homo sapiens) (Q07912 whole entry, looked up): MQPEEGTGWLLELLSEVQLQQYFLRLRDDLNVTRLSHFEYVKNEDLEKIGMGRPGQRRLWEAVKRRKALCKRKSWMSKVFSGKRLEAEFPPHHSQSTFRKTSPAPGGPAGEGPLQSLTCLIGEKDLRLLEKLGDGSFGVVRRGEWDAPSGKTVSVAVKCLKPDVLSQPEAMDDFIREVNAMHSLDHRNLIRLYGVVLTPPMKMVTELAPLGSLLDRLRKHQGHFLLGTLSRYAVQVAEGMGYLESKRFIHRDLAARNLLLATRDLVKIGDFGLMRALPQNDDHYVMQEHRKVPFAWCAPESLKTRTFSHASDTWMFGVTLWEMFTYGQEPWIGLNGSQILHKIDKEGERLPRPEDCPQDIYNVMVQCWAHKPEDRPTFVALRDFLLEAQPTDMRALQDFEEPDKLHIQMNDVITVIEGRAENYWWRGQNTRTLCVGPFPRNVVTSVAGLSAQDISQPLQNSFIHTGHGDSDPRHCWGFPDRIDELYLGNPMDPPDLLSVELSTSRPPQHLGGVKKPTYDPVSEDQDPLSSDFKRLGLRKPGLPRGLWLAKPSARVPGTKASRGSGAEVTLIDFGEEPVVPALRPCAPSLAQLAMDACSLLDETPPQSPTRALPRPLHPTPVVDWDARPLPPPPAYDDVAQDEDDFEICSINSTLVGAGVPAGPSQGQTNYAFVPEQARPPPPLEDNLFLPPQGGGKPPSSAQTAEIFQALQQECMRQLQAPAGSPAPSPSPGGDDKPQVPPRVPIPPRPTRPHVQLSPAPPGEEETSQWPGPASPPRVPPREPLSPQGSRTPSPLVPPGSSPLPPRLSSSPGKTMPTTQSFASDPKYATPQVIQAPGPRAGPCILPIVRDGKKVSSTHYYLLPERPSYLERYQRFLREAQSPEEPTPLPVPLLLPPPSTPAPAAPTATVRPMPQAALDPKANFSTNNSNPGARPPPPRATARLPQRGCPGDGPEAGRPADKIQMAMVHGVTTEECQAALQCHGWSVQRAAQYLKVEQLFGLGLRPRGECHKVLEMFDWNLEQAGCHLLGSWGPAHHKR

O=C(N[C@@H](C1CC1)C(F)(F)F)c1cc(-c2cnn3cc(-c4ccc(F)cc4)cnc23)cs1
inhibition [1]: 17% | inhibition [2]: 0% | fold change (FC) [3]: 0 | fold change (FC) [4]: 0.04 | fold change (FC) [5]: 0 | fold change (FC) [6]: 0

CC(C)[C@H](NC(=O)c1cc(-c2cnn3cc(-c4ccc(OCCN5CCCCC5)cc4)cnc23)cs1)C(F)(F)F
inhibition [7]: 0% | fold change (FC) [8]: 0 | fold change (FC) [9]: 0.76

CNC(=O)c1ccccc1Oc1nc(Nc2cc(OC)c(OC)c(OC)c2)ncc1Br
inhibition [10]: 0% | fold change (FC) [11]: 0 | fold change (FC) [12]: 0.03
